Source: ChEMBL document CHEMBL1158375, “Design and synthesis of new N-(fluorenyl-9-methoxycarbonyl) (Fmoc)-dipeptides as anti-inflammatory agents” (Eur J Med Chem, 2009)
pIC50: −log10 of the molar value.

Key:
Settings in all cases: Neutrophil
[1] = Antiinflammatory activity in fMLP/cytochalasin B-stimulated human neutrophils assessed as inhibition of superoxide anion generation after 5 mins; format: functional, cell-based
In short: (§1)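 Donor neutrophils isolated by dextran sedimentation, Ficoll Hypaque and hypotonic lysis, kept in Ca2+-free HBSS pH 7.4 at 4 °C. Cells given 0.5 mg/mL ferricytochrome c and 1 mM Ca2+, 2 min at 37 °C, drug 5 min, CB 1 μg/mL 3 min, then 100 nM fMLP for 10 min. SOD-inhibitable cytochrome c reduction. IC50 or % inhibition at 10 μg/mL; mean ± S.E.M., n = 3-4.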

[2] = Antiinflammatory activity in fMLP/cytochalasin B-stimulated human neutrophils assessed as inhibition of elastase release after 5 mins; format: functional, cell-based
In short: (§2)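 Neutrophils from healthy donor blood (dextran sedimentation, Ficoll Hypaque, hypotonic erythrocyte lysis; >98% viable), held in Ca2+-free HBSS pH 7.4 at 4 °C. 5 × 10⁵ cells/mL with 100 μM MeO-Suc-Ala-Ala-Pro-Val-p-nitroanilide, 2 min at 37 °C, drug 5 min, then 100 nM fMLP + 0.5 μg/mL CB. A405 followed continuously; percent of initial rate versus drug-free control. IC50 or % inhibition at 10 μg/mL; mean ± S.E.M., n = 3-4.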

[3] = Antiinflammatory activity in fMLP/cytochalasin B-stimulated human neutrophils assessed as inhibition of elastase release at 10 ug/ml after 5 mins; format: functional; in short: as §2
[4] = Antiinflammatory activity in fMLP/cytochalasin B-stimulated human neutrophils assessed as inhibition of superoxide anion generation at 10 ug/ml after 5 mins; format: functional; in short: as §1

Compound	pIC50 [1]	pIC50 [2]	inhibition at 10 µg/mL [3] [%]	inhibition at 10 µg/mL [4] [%]
CC(C)(C)Oc1ccc(C[C@H](NC(=O)OCC2c3ccccc3-c3ccccc32)C(=O)O)cc1	5.26	5.25		
O=C(N[C@@H](Cc1c[nH]c2ccccc12)C(=O)O)OCC1c2ccccc2-c2ccccc21	5.48		45.4	
CC(=O)OC[C@H](Cc1ccccc1)NC(=O)[C@H](Cc1ccc2ccccc2c1)NC(=O)OCC1c2ccccc2-c2ccccc21			37.8	5
O=C(N[C@@H](Cc1ccccc1)C(=O)O)OCC1c2ccccc2-c2ccccc21	4.85	4.85		
CC(=O)OC[C@H](Cc1ccccc1)NC(=O)[C@H](Cc1cn(C(c2ccccc2)(c2ccccc2)c2ccccc2)cn1)NC(=O)OCC1c2ccccc2-c2ccccc21			32	9.5
CC(=O)OC[C@H](Cc1ccccc1)NC(=O)[C@H](Cc1ccccc1)NC(=O)OC(C)(C)C			18.9	42.1
CC(=O)OC[C@@H](Cc1ccccc1)NC(=O)[C@H](Cc1ccccc1)NC(=O)OC(C)(C)C			11	4.7
CC(=O)OC[C@H](Cc1ccccc1)NC(=O)[C@H](Cc1ccc(OC(C)(C)C)cc1)NC(=O)OCC1c2ccccc2-c2ccccc21		6.10		25.9
CC(=O)OC[C@@H](Cc1ccccc1)NC(=O)[C@H](Cc1ccccc1)NC(=O)OCC1c2ccccc2-c2ccccc21		4.89		31.3
CC(=O)OC[C@H](Cc1ccccc1)NC(=O)[C@@H](N)Cc1ccc(O)cc1			22.8	-0.5
CC(=O)OC[C@H](Cc1ccccc1)NC(=O)[C@@H](N)Cc1ccccc1	< 4.70	< 4.70		
CC(=O)OC[C@@H](Cc1ccccc1)NC(=O)[C@@H](NC(=O)OCC1c2ccccc2-c2ccccc21)C(C)C			34.6	-2.3
CC(C)[C@H](NC(=O)OCC1c2ccccc2-c2ccccc21)C(=O)O			14.5	29.4
CC(=O)OC[C@@H](Cc1ccccc1)NC(=O)[C@@H](N)Cc1ccc(O)cc1		5.43		8
CC(=O)OC[C@@H](Cc1ccccc1)NC(=O)[C@H](Cc1c[nH]c2ccccc12)NC(=O)OCC1c2ccccc2-c2ccccc21		5.77		18.6
CC(=O)OC[C@@H](Cc1ccccc1)NC(=O)[C@H](Cc1ccc(OC(C)(C)C)cc1)NC(=O)OCC1c2ccccc2-c2ccccc21			31.9	22.3

Compound	pIC50 [1]	pIC50 [2]	inhibition at 10 µg/mL [3] [%]	inhibition at 10 µg/mL [4] [%]
c1ccc2c(c1)[I+]c1ccccc1-2 [DIPHENYLENEIODONIUM]	6.15			
CC(=O)OC[C@H](Cc1ccccc1)NC(=O)[C@@H](NC(=O)OCC1c2ccccc2-c2ccccc21)C(C)C			27.7	-6.3
CC(=O)OC[C@H](Cc1ccccc1)NC(=O)[C@H](Cc1ccc(O)cc1)NC(=O)OCC1c2ccccc2-c2ccccc21			22.8	-0.5
CC(=O)OC[C@H](Cc1ccccc1)NC(=O)[C@H](Cc1ccccc1)NC(=O)OCc1ccccc1			27.2	39.3
CC(=O)OC[C@@H](Cc1ccccc1)NC(=O)[C@@H](N)Cc1ccccc1	< 4.70	< 4.70		
CC[C@H](C)[C@H](NC(=O)OCC1c2ccccc2-c2ccccc21)C(=O)N[C@@H](COC(C)=O)Cc1ccccc1			22.5	6
CC(=O)OC[C@@H](Cc1ccccc1)NC(=O)[C@H](Cc1ccc(O)cc1)NC(=O)OCC1c2ccccc2-c2ccccc21		5.19		8
CC(=O)OC[C@@H](Cc1ccccc1)NC(=O)[C@H](Cc1cn(C(c2ccccc2)(c2ccccc2)c2ccccc2)cn1)NC(=O)OCC1c2ccccc2-c2ccccc21			-2.9	6.6
CC(=O)OC[C@H](Cc1ccccc1)NC(=O)[C@H](Cc1c[nH]c2ccccc12)NC(=O)OCC1c2ccccc2-c2ccccc21		5.26		24.5
CC[C@H](C)[C@H](NC(=O)OCC1c2ccccc2-c2ccccc21)C(=O)O	4.89		39.8	
CC(=O)OC[C@@H](Cc1ccccc1)NC(=O)[C@H](Cc1ccccc1)NC(=O)OCc1ccccc1			35.4	40.9
O=C(N[C@@H](Cc1ccc(O)cc1)C(=O)O)OCC1c2ccccc2-c2ccccc21	5.62	5.54		
CC(=O)OC[C@@H](Cc1ccccc1)NC(=O)[C@H](Cc1ccc2ccccc2c1)NC(=O)OCC1c2ccccc2-c2ccccc21		4.84		2.1
CC[C@H](C)[C@H](NC(=O)OCC1c2ccccc2-c2ccccc21)C(=O)N[C@H](COC(C)=O)Cc1ccccc1			25.8	2.2
CC(=O)OC[C@H](Cc1ccccc1)NC(=O)[C@H](Cc1ccccc1)NC(=O)OCC1c2ccccc2-c2ccccc21			39.5	2.8
